These results are taken from ChEMBL document CHEMBL4680083, “Identification of Tricyclic Agonists of Sphingosine-1-phosphate Receptor 1 (S1P) Employing Ligand-Based Drug Design” (J Med Chem, 2016).

The term EC50 denotes the concentration at which the effect is half-maximal.

Where only a bound is given, the exact number is not on record here.

Sphingosine 1-phosphate receptor 1, sequence (P21453 whole entry): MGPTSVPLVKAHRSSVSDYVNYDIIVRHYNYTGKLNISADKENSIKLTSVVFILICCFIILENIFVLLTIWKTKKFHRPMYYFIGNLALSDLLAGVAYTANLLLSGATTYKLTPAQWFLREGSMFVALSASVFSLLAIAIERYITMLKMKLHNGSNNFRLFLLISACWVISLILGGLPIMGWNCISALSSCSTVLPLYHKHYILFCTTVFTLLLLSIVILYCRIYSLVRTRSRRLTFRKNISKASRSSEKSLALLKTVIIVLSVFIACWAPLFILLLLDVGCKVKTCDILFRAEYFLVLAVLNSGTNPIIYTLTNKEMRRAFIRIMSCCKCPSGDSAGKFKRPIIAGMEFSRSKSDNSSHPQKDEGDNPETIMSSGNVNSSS

The target of one data set is Sphingosine 1-phosphate receptor 3 (Homo sapiens, UniProt Q99500). In words: Agonist activity at human S1P3 expressed in CHO cell membranes assessed as stimulation of [35S]-GTPgamma-S binding measured after 45 mins by liquid scintillation counting method. Also on record: species or system Cell membrane.
Sphingosine 1-phosphate receptor 3, sequence (Q99500 whole entry): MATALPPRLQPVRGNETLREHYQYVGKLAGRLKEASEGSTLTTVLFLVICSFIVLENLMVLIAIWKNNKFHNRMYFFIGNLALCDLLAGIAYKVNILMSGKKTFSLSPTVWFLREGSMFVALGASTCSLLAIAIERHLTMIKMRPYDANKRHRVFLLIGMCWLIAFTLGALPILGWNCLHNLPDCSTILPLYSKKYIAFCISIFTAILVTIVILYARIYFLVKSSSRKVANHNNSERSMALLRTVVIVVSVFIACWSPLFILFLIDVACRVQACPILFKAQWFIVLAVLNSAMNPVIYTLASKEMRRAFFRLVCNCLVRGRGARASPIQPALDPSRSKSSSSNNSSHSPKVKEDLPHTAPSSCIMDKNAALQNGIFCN
Details: not given
With `CS(=O)(=O)CCNC(=O)C(O)c1ccc2c(c1)CCc1c-2noc1-c1noc(-c2ccccc2)c1C(F)(F)F` (stereo in doubt; 78) [listing 1 of 2 here], the EC50 came to 6.2 µM.
On the same count and under the same terms, the result for `O=C(O)C1CN(Cc2ccc3c(c2)CCc2c-3n[nH]c2-c2onc(-c3ccccc3)c2C(F)(F)F)C1` reads over 63 µM.
Still for that read-out and setting: to `CN1Cc2c(noc2-c2onc(-c3ccccc3)c2C(F)(F)F)-c2ccc(CN3CC(C(=O)O)C3)cc21` belongs over 63 µM; to `O=C(O)[C@H]1CCCN(CC(O)c2ccc3c(c2)CCc2c-3noc2-c2noc(-c3ccccc3)c2C(F)(F)F)C1` (stereo in doubt; 75) [listing 1 of 2 here], 13 µM; to `O=C(O)C1CN(Cc2ccc3c(c2)CCCc2c(-c4noc(-c5ccccc5)c4C(F)(F)F)noc2-3)C1`, 12 µM.
Same read-out and setting: the result for `Cn1nc(-c2noc(-c3ccccc3)c2C(F)(F)F)c2c1-c1ccc(CN3CC(C(=O)O)C3)cc1CC2` reads over 63 µM.
In the case of `O=C1NC(=O)C2(CN(Cc3ccc4c(c3)CCc3c-4noc3-c3noc(-c4ccccc4)c3C(F)(F)F)C2)N1`, the EC50 amounted to 23 µM.
On the same count and under the same terms, to `O=C(O)C[C@H]1CCCN(CC(O)c2ccc3c(c2)CCc2c-3noc2-c2noc(-c3ccccc3)c2C(F)(F)F)C1` (stereo in doubt; 73) [listing 1 of 2 here] belongs 7.4 µM.

Tested on in the next data set: not listed separately
Nature of the data set: Plasma concentration in Lewis rat at 1 mg/kg, po measured at 4 hr. The data set is classed as ADME, organism-based. The settings on record: Lewis, plasma. An outline of the steps: (§1)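 Lewis rats received a single oral 1.0 mg/kg dose as solution or suspension in PEG300. Blood was drawn retro-orbitally under isoflurane at 4 h and 24 h, within the blood lymphocyte reduction study. n = 3−4 per group, group mean reported.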
`CS(=O)(=O)CCNC(=O)C(O)c1ccc2c(c1)CCc1c-2noc1-c1noc(-c2ccccc2)c1C(F)(F)F` (stereo in doubt; 78) [listing 1 of 2 here]: the concentration at 4 h was 190 nM.
Still for that read-out and setting: the result for `O=C(O)[C@H]1CCCN(CC(O)c2ccc3c(c2)CCc2c-3noc2-c2noc(-c3ccccc3)c2C(F)(F)F)C1` (stereo in doubt; 75) [listing 1 of 2 here] reads 140 nM; that for `O=C(O)C1CN(Cc2ccc(-c3noc(-c4onc(-c5ccccc5)c4C(F)(F)F)n3)cc2)C1`, 2100 nM.

The data set is the same for the next values; noted with them: in vivo, 1 mg/kg, 4 h.
In turn, `O=C(O)C[C@H]1CCCN(CC(O)c2ccc3c(c2)CCc2c-3noc2-c2noc(-c3ccccc3)c2C(F)(F)F)C1` (stereo in doubt; 73) [listing 1 of 2 here] had a concentration of 190 nM.

The next data set has as its system Rattus norvegicus. Nature of the data set: Reduction in circulating lymphocytes count in Lewis rat blood at 1 mg/kg, po measured at 24 hrs by hematology analyzer based analysis. The data set is classed as functional. Also noted: scale not given: the % may be the effect or the level left.
Details: not given
The method in brief: (§2)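 Lewis rats were given an oral dose as a solution or suspension in PEG300, with controls receiving vehicle only. Blood was taken by retro-orbital bleeding under isoflurane at 4 and 24 h. Lymphocytes were counted on a hematology analyzer. Reduction is relative to the vehicle group, averaged over the animals in each group (n = 3−4).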
`CS(=O)(=O)CCNC(=O)C(O)c1ccc2c(c1)CCc1c-2noc1-c1noc(-c2ccccc2)c1C(F)(F)F` (stereo in doubt; 78) [listing 1 of 2 here] gave an Activity of 43%.
With `O=C(O)C1CN(Cc2ccc(-c3noc(-c4onc(-c5ccccc5)c4C(F)(F)F)n3)cc2)C1`, the Activity is 91%.

The same data set, now with this note: 1 mg/kg, 24 h.
The molecule `O=C(O)[C@H]1CCCN(CC(O)c2ccc3c(c2)CCc2c-3noc2-c2noc(-c3ccccc3)c2C(F)(F)F)C1` (stereo in doubt; 75) [listing 1 of 2 here] returned an Activity of 76%.
With `O=C(O)C[C@H]1CCCN(CC(O)c2ccc3c(c2)CCc2c-3noc2-c2noc(-c3ccccc3)c2C(F)(F)F)C1` (stereo in doubt; 73) [listing 1 of 2 here], the Activity is reported as 72%.

Tested on in the next data set: not listed separately
In words: Selectivity index, ratio of EC50 for agonist activity at human S1P3 expressed in CHO cell membranes to EC50 for agonist activity at human S1P1 expressed in CHO cell membranes. The data set is classed as cell-based.
Details: not given
`O=C(O)[C@H]1CCCN(CC(O)c2ccc3c(c2)CCc2c-3noc2-c2noc(-c3ccccc3)c2C(F)(F)F)C1` (stereo in doubt; 75) [listing 2 of 2 here]: the Ratio EC50 worked out at 62000.
For the molecule `CS(=O)(=O)CCNC(=O)C(O)c1ccc2c(c1)CCc1c-2noc1-c1noc(-c2ccccc2)c1C(F)(F)F` (stereo in doubt; 77), the Ratio EC50 turned out to be 90.
On the same count and under the same terms, the result for `O=C(O)[C@H]1CCCN(CC(O)c2ccc3c(c2)CCc2c-3noc2-c2noc(-c3ccccc3)c2C(F)(F)F)C1` (stereo in doubt; 76) reads 620; that for `O=C(O)C1CN(Cc2ccc3c(c2)CCc2c-3n[nH]c2-c2onc(-c3ccccc3)c2C(F)(F)F)C1`, over 330.
As for `CS(=O)(=O)CCNC(=O)C(O)c1ccc2c(c1)CCc1c-2noc1-c1noc(-c2ccccc2)c1C(F)(F)F` (stereo in doubt; 78) [listing 2 of 2 here], the Ratio EC50 turned out to be 3900.
The same measure, in the same setting: the result for `CN1Cc2c(noc2-c2onc(-c3ccccc3)c2C(F)(F)F)-c2ccc(CN3CC(C(=O)O)C3)cc21` reads over 39000; that for `O=C(O)C1CN(Cc2ccc3c(c2)CCCc2c(-c4noc(-c5ccccc5)c4C(F)(F)F)noc2-3)C1`, 390.
The same measure, in the same setting: the result for `Cn1nc(-c2noc(-c3ccccc3)c2C(F)(F)F)c2c1-c1ccc(CN3CC(C(=O)O)C3)cc1CC2` reads over 3000.
Still for that read-out and setting: the result for `O=C1NC(=O)C2(CN(Cc3ccc4c(c3)CCc3c-4noc3-c3noc(-c4ccccc4)c3C(F)(F)F)C2)N1` reads 450; that for `O=C(O)C[C@H]1CCCN(CC(O)c2ccc3c(c2)CCc2c-3noc2-c2noc(-c3ccccc3)c2C(F)(F)F)C1` (stereo in doubt; 74), 5200; that for `O=C(O)C[C@H]1CCCN(CC(O)c2ccc3c(c2)CCc2c-3noc2-c2noc(-c3ccccc3)c2C(F)(F)F)C1` (stereo in doubt; 73) [listing 2 of 2 here], 1900.

Tested on in a further data set: not listed separately
In words: Plasma concentration in Lewis rat at 1 mg/kg, po measured at 24 hrs. The data set is classed as ADME, organism-based. The settings on record: Lewis, plasma. The method in brief: as §1
For `CS(=O)(=O)CCNC(=O)C(O)c1ccc2c(c1)CCc1c-2noc1-c1noc(-c2ccccc2)c1C(F)(F)F` (stereo in doubt; 78) [listing 1 of 2 here], the concentration at 24 h is 26 nM.
Still for that read-out and setting: to `O=C(O)C1CN(Cc2ccc(-c3noc(-c4onc(-c5ccccc5)c4C(F)(F)F)n3)cc2)C1` belongs 700 nM.

Still in this data set, the particulars now being: in vivo, 1 mg/kg, 24 h.
With `O=C(O)[C@H]1CCCN(CC(O)c2ccc3c(c2)CCc2c-3noc2-c2noc(-c3ccccc3)c2C(F)(F)F)C1` (stereo in doubt; 75) [listing 1 of 2 here], the concentration was 49 nM.
The same measure, in the same setting: the result for `O=C(O)C[C@H]1CCCN(CC(O)c2ccc3c(c2)CCc2c-3noc2-c2noc(-c3ccccc3)c2C(F)(F)F)C1` (stereo in doubt; 73) [listing 1 of 2 here] reads 160 nM.

Tested on in the next data set: not listed separately
Nature of the data set: Ratio of plasma concentration in Lewis rat at 1 mg/kg, po measured at 4 hrs to plasma concentration in Lewis rat at 1 mg/kg, po measured at 24 hrs. It is filed as ADME, organism-based. The settings on record: in vivo.
For the molecule `O=C(O)[C@H]1CCCN(CC(O)c2ccc3c(c2)CCc2c-3noc2-c2noc(-c3ccccc3)c2C(F)(F)F)C1` (stereo in doubt; 75) [listing 1 of 2 here], the Ratio was found to be 3.
Regarding `O=C(O)C1CN(Cc2ccc(-c3noc(-c4onc(-c5ccccc5)c4C(F)(F)F)n3)cc2)C1`, the Ratio stood at 3.
Same read-out and setting: to `O=C(O)C[C@H]1CCCN(CC(O)c2ccc3c(c2)CCc2c-3noc2-c2noc(-c3ccccc3)c2C(F)(F)F)C1` (stereo in doubt; 73) [listing 1 of 2 here] belongs 1.

A further data set addresses Sphingosine 1-phosphate receptor 1 (Homo sapiens, UniProt P21453). In words: Agonist activity at human S1P1 expressed in CHO cell membranes assessed as stimulation of [35S]-GTPgamma-S binding measured after 45 mins by liquid scintillation counting method.
Details: not given
Also on record: species or system Cell membrane. The method in brief: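 S1P1/CHO cell membranes at 3 μg protein/well with 3-fold compound dilutions. [35S]GTPγS 0.2 nM final, 45 min at room temperature. Filter-plate capture, water washes, scintillation counting. EC50 taken at 50% of each compound's own Ymax.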
A general note: GTPγS resists hydrolysis and so accumulates on activated G proteins.
As for `CS(=O)(=O)CCNC(=O)C(O)c1ccc2c(c1)CCc1c-2noc1-c1noc(-c2ccccc2)c1C(F)(F)F` (stereo in doubt; 78) [listing 1 of 2 here], the EC50 was determined as 1.6 nM.
As to `O=C(O)C1CN(Cc2ccc3c(c2)CCc2c-3n[nH]c2-c2onc(-c3ccccc3)c2C(F)(F)F)C1`, the EC50 was determined as 190 nM.
On the same count and under the same terms, the result for `CN1Cc2c(noc2-c2onc(-c3ccccc3)c2C(F)(F)F)-c2ccc(CN3CC(C(=O)O)C3)cc21` reads 1.6 nM; that for `O=C(O)[C@H]1CCCN(CC(O)c2ccc3c(c2)CCc2c-3noc2-c2noc(-c3ccccc3)c2C(F)(F)F)C1` (stereo in doubt; 75) [listing 1 of 2 here], 0.21 nM; that for `O=C(O)C1CN(Cc2ccc3c(c2)CCCc2c(-c4noc(-c5ccccc5)c4C(F)(F)F)noc2-3)C1`, 31 nM.
On the same count and under the same terms, to `Cn1nc(-c2noc(-c3ccccc3)c2C(F)(F)F)c2c1-c1ccc(CN3CC(C(=O)O)C3)cc1CC2` belongs 21 nM; to `O=C1NC(=O)C2(CN(Cc3ccc4c(c3)CCc3c-4noc3-c3noc(-c4ccccc4)c3C(F)(F)F)C2)N1`, 51 nM.
The same measure, in the same setting: to `O=C(O)C[C@H]1CCCN(CC(O)c2ccc3c(c2)CCc2c-3noc2-c2noc(-c3ccccc3)c2C(F)(F)F)C1` (stereo in doubt; 73) [listing 1 of 2 here] belongs 4 nM.

The subject of a further data set is Rattus norvegicus. In words: Reduction in circulating lymphocytes count in Lewis rat blood at 1 mg/kg, po measured at 4 hrs by hematology analyzer based analysis. It is filed as functional. Also noted: scale not given: the % may be the effect or the level left.
Details: not given
The method in brief:
as §2
The molecule `CS(=O)(=O)CCNC(=O)C(O)c1ccc2c(c1)CCc1c-2noc1-c1noc(-c2ccccc2)c1C(F)(F)F` (stereo in doubt; 78) [listing 1 of 2 here] came in with an Activity of 50%.
Same read-out and setting: the result for `O=C(O)C1CN(Cc2ccc(-c3noc(-c4onc(-c5ccccc5)c4C(F)(F)F)n3)cc2)C1` reads 78%; that for `O=C(O)C[C@H]1CCCN(CC(O)c2ccc3c(c2)CCc2c-3noc2-c2noc(-c3ccccc3)c2C(F)(F)F)C1` (stereo in doubt; 73) [listing 1 of 2 here], 70%.

The same data set, now with this note: 1 mg/kg, 4 h.
Take `O=C(O)[C@H]1CCCN(CC(O)c2ccc3c(c2)CCc2c-3noc2-c2noc(-c3ccccc3)c2C(F)(F)F)C1` (stereo in doubt; 75) [listing 1 of 2 here]: the Activity is 76%.
